Key:
[1] = target: Tumour suppressor p53/oncoprotein Mdm2 (Homo sapiens, UniProt Q00987); experiment: Inhibition of GST-tagged MDM2 (amino acids 17 to 111 residues)/p53 (unknown origin) interaction incubated for 15 mins by; assay type: protein assay
[2] = test system: SJSA-1; experiment: Antiproliferative activity against human SJSA-1 cells expression wild type p53 incubated for 3 days by Alamar Blue dye based assay; assay type: functional, cell-based; details: SJSA-1, 72 h
[3] = test system: SK-OV-3; experiment: Antiproliferative activity against human SK-OV-3 cells expression p53 mutant incubated for 3 days by Alamar Blue dye based assay; assay type: functional, cell-based; details: SK-OV-3, 72 h
Method in brief: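 p53-mutant SK-OV-3 cells were used in a growth/proliferation assay, with compounds tested up to 25 μM.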

[4] = AUC (0 to 24 hrs) in NMRI mouse at 50 mg/kg, po; assay type: ADME, organism-based; parameters: time < 24 hr, route oral, dose 50 mg/kg; details: in vivo
Method in brief: (§1)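 Non-tumor-bearing female NMRI nude mice were given a single dose by one of two routes. The iv arm received 5 mg/kg as a bolus in 25% HP-B-CD. The po arm received 50 mg/kg in 0.5% Natrosol (pH 7-8, NaOH titrated). Both used 10 ml/kg. Plasma levels were measured by LC/MS/MS, n=3 per dose group. Parameters came from non-compartmental analysis, with AUC0-24h by linear trapezoidal interpolation.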

[5] = Cmax in NMRI mouse at 50 mg/kg, po; assay type: ADME, organism-based; parameters: route oral, dose 50 mg/kg; details: in vivo; method in brief: as §1
[6] = Clearance in NMRI mouse at 5 mg/kg, iv; assay type: ADME, organism-based; details: in vivo; method in brief: as §1
[7] = Volume of distribution at steady state in NMRI mouse at 5 mg/kg, iv; assay type: ADME, organism-based; details: in vivo, read-out: Vdss; method in brief: as §1
[8] = Oral bio availability in NMRI mouse at 50 mg/kg; assay type: ADME, organism-based; details: in vivo; method in brief: as §1

Tumour suppressor p53/oncoprotein Mdm2, sequence (P04637 whole entry, the tested form may be a part): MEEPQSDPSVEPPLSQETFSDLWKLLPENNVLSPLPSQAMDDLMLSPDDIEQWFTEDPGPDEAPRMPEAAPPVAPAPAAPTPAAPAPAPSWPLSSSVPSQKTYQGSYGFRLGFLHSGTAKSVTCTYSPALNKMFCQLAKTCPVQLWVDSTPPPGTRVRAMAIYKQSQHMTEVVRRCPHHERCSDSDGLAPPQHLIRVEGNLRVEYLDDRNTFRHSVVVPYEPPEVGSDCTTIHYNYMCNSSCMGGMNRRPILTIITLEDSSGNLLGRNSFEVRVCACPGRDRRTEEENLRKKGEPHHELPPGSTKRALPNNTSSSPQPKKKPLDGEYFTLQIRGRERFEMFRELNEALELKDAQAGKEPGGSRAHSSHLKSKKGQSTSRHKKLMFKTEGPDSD
Tumour suppressor p53/oncoprotein Mdm2, sequence (Q00987 whole entry, the tested form may be a part): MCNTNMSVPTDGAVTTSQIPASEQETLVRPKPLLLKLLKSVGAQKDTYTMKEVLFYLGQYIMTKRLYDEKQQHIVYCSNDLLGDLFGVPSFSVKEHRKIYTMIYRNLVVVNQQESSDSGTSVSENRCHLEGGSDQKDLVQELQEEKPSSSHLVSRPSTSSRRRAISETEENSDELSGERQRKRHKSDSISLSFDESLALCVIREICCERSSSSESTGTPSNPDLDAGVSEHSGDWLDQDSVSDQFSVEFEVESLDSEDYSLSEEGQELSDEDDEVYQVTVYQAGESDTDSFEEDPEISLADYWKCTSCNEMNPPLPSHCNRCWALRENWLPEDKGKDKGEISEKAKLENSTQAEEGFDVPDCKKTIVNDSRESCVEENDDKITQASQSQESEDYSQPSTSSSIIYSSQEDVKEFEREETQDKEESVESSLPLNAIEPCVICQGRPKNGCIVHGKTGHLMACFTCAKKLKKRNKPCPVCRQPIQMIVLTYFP

## O=C(O)CN1CC[C@H]2[C@@H]1[C@H](c1cccc(Cl)c1F)[C@]1(C(=O)Nc3cc(Cl)ccc31)N2CC1CC1 (racemic)
[1]
  IC50: 39 nM

## CCOc1cccc(CN2[C@H]3CCN(CC(=O)O)[C@H]3[C@H](c3cccc(Cl)c3F)[C@]23C(=O)Nc2cc(Cl)ccc23)c1
[2]
  IC50: 287 nM
[3]
  IC50: > 25000 nM

## CCOc1cccc(CN2[C@H]3C[C@H](c4ccc(C(=O)O)cc4)N[C@H]3[C@H](c3cccc(Cl)c3F)[C@]23C(=O)Nc2cc(Cl)ccc23)c1
[2]
  IC50: 67 nM
[3]
  IC50: > 25000 nM
[4]
  AUC(0-t) at 24 h: 8 µM·h
[5]
  Cmax: 3.4 µM
[6]
  clearance: 23.2 mL/min/kg
[7]
  Vd: 1 L/kg
[8]
  bioavailability: 13%

## O=C1Nc2cc(Cl)ccc2[C@@]12[C@@H](c1cccc(Cl)c1F)[C@@H]1NCC[C@@H]1N2CC1CC1
[1]
  IC50: 137 nM
[2]
  IC50: 2610 nM
[3]
  IC50: > 25000 nM

## C[C@@H]1N[C@@]2(C(=O)Nc3cc(Cl)ccc32)[C@@H](c2cccc(Cl)c2)[C@@H]1N (racemic)
[1]
  IC50: 74000 nM

## CC(=O)N1CC[C@H]2[C@@H]1[C@H](c1cccc(Cl)c1F)[C@]1(C(=O)Nc3cc(Cl)ccc31)N2CC1CC1 (racemic)
[1]
  IC50: 212 nM

## CC(C)CN1C[C@@H](N)[C@H](c2cccc(Cl)c2)[C@]12C(=O)Nc1cc(Cl)ccc12
[1]
  IC50: 944 nM

## O=C1Nc2cc(Cl)ccc2[C@]12NC[C@@H]([N+](=O)[O-])[C@@H]2c1cccc(Cl)c1 (racemic)
[1]
  IC50: 36500 nM

## O=C(O)CC[C@@H]1N[C@@]2(C(=O)Nc3cc(Cl)ccc32)[C@@H](c2cccc(Cl)c2)[C@@H]1[N+](=O)[O-] (racemic)
[1]
  IC50: 16000 nM

## O=C1Nc2cc(Cl)ccc2[C@]12N[C@@H](Cc1ccccc1)[C@@H]([N+](=O)[O-])[C@@H]2c1cccc(Cl)c1 (racemic)
[1]
  IC50: 15600 nM

## O=C(O)CN1CC[C@H]2[C@@H]1[C@H](c1cccc(Cl)c1)[C@]1(C(=O)Nc3cc(Cl)ccc31)N2CC1CC1 (racemic)
[1]
  IC50: 80 nM

## CCOc1cccc(CN2[C@@H](C)[C@@H](N)[C@H](c3cccc(Cl)c3F)[C@]23C(=O)Nc2cc(Cl)ccc23)c1 (racemic)
[1]
  IC50: 57 nM

## O=C(O)C[C@@H]1N[C@@]2(C(=O)Nc3cc(Cl)ccc32)[C@@H](c2cccc(Cl)c2)[C@@H]1[N+](=O)[O-] (racemic)
[1]
  IC50: 18600 nM

## NC(=O)c1ccc([C@H]2C[C@H]3[C@@H](N2)[C@H](c2cccc(Cl)c2F)[C@]2(C(=O)Nc4cc(Cl)ccc42)N3CC2CC2)cc1
[2]
  IC50: 1450 nM
[3]
  IC50: > 25000 nM
[4]
  AUC(0-t) at 24 h: 100 µM·h
[5]
  Cmax: 6.9 µM
[6]
  clearance: 7.4 mL/min/kg
[7]
  Vd: 2 L/kg
[8]
  bioavailability: 58%

## O=C1Nc2cc(Cl)ccc2[C@]12CNC[C@@H]2c1cccc(Cl)c1 (racemic)
[1]
  IC50: 36000 nM

## C[C@H]1[C@@H](N)[C@H](c2cccc(Cl)c2)[C@]2(C(=O)Nc3cc(Cl)ccc32)N1CC1CC1
[1]
  IC50: 563 nM

## COC(=O)c1ccc([C@H]2C[C@H]3[C@@H](N2)[C@H](c2cccc(Cl)c2F)[C@]2(C(=O)Nc4cc(Cl)ccc42)N3CC2CC2)cc1
[1]
  IC50: 81 nM

From ChEMBL document CHEMBL4680091, “Discovery of Novel Spiro[3H-indole-3,2'-pyrrolidin]-2(1H)-one Compounds as Chemically Stable and Orally Active Inhibitors of the MDM2-p53 Interaction” (J Med Chem, 2016)
